The text below walks through data of ChEMBL document CHEMBL4190386, “Discovery of 6-(pyrimidin-5-ylmethyl)quinoline-8-carboxamide negative allosteric modulators of metabotropic glutamate receptor subtype 5” (Bioorg Med Chem Lett, 2018).

Series [1] has as its target Metabotropic glutamate receptor 5 (Rattus norvegicus, UniProt P31424). Nature of the series: Negative allosteric modulator activity at rat mGlu5 receptor expressed in HEK293A cells assessed as inhibition of EC80 glutamate-induced Ca2+ mobilization by Fluo-4 AM dye based fluorescence assay. The series is classed as functional, cell-based. A general note: Calcium flux is commonly read through the fluorescence of an indicator in the cells.

Series [2] deals with Metabotropic glutamate receptor 5 (Rattus norvegicus) (UniProt P31424). Kind of series: Negative allosteric modulator activity at rat mGlu5 receptor expressed in HEK293A cells assessed as EC80 glutamate-induced maximum Ca2+ mobilization response at 30 uM relative to 100 uM glutamate by Fluo-4 AM dye based fluorescence assay. The series is classed as functional, cell-based.
Series [3] in a line: in vitro. The note with it: rat, plasma.
Series [4] in a line: in vitro. To be noted: human, plasma.
A short description of series [5]: Drug metabolism in rat whole blood assessed as 6-(hydroxy(pyridin-3-yl)methyl)-N-(4-methylthiazol-2-yl)quinoline-8-carboxamide formation at 37 degC incubated for 1 hr. The format is ADME, tissue-based.
Series [6] can be described thus: Half life in rat at 1 mg/kg, iv. The format is ADME, organism-based. To be noted: in vivo. Put shortly:
(§1)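 Rat intravenous PK: n = 2 male Sprague-Dawley rats, 1.0 mg/kg IV in 10% ethanol/90% PEG 400. Parent and the alcohol metabolite were measured in plasma. MRT = mean residence time.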

A short description of series [7]: Mean residence time in rat at 1 mg/kg, iv. The format is ADME, organism-based. To be noted: in vivo. Put shortly: as §1
The nature of series [8]: Volume of distribution at steady state in rat at 1 mg/kg, iv. The note with it: in vivo, read-out: Vdss. The series is classed as ADME, organism-based. Put shortly: as §1
Series [9] relates to Rattus norvegicus. Kind of series: Half life in rat assessed as 6-(hydroxy(pyridin-3-yl)methyl)-N-(4-methylthiazol-2-yl)quinoline-8-carboxamide formation at 1 mg/kg, iv. The series is classed as ADME, organism-based. The note with it: in vivo. Put shortly:
as §1

The test system of series [10] is Rattus norvegicus. Nature of the series: Mean residence time in rat assessed as 6-(hydroxy(pyridin-3-yl)methyl)-N-(4-methylthiazol-2-yl)quinoline-8-carboxamide formation at 1 mg/kg, iv. The series is classed as ADME, organism-based. The note with it: in vivo. Put shortly:
as §1

Series [11] concerns Rattus norvegicus. Nature of the series: Volume of distribution at steady state in rat assessed as 6-(hydroxy(pyridin-3-yl)methyl)-N-(4-methylthiazol-2-yl)quinoline-8-carboxamide formation at 1 mg/kg, iv. The format is ADME, organism-based. To be noted: in vivo. Put shortly:
as §1

Series [12] in a line: Drug metabolism in rat whole blood treated with N-(4-methylthiazol-2-yl)-6-nicotinoylquinoline-8-carboxamide assessed as compound formation at 37 degC incubated for 1 hr. The series is classed as ADME, tissue-based.
For series [13], the target named is Metabotropic glutamate receptor 5 (Homo sapiens) (UniProt P41594). Nature of the series: Negative allosteric modulation of human mGlu5 receptor expressed in HEK293A cells assessed as reduction in glutamate-induced calcium mobilization at 10 uM by Fluo-4--AM dye based fluorescence assay. The format is functional, cell-based.
For series [14], the target named is Metabotropic glutamate receptor 2 (Rattus norvegicus) (UniProt P31421). Kind of series: Negative allosteric modulation of rat mGlu2 receptor expressed in HEK cells harboring GIRK assessed as reduction in glutamate-induced thallium flux at 10 uM preincubated for 5 mins followed by glutamate addition measured after 2 mins by BTC-AM-dye based fluorescence assay. The format is functional, cell-based.

For series [15], the target named is Metabotropic glutamate receptor 3 (Rattus norvegicus) (UniProt P31422). Nature of the series: Negative allosteric modulation of rat mGlu3 receptor expressed in HEK cells harboring GIRK assessed as reduction in glutamate-induced thallium flux at 10 uM preincubated for 5 mins followed by glutamate addition measured after 2 mins by BTC-AM-dye based fluorescence assay. The format is functional, cell-based.

Series [16] addresses Metabotropic glutamate receptor 4 (Rattus norvegicus) (UniProt P31423). Nature of the series: Negative allosteric modulation of rat mGlu4 receptor expressed in HEK cells harboring GIRK assessed as reduction in glutamate-induced thallium flux at 10 uM preincubated for 5 mins followed by glutamate addition measured after 2 mins by BTC-AM-dye based fluorescence assay. The format is functional, cell-based.

In series [17] the target is Metabotropic glutamate receptor 6 (Rattus norvegicus) (UniProt P35349). Kind of series: Negative allosteric modulation of rat mGlu6 receptor expressed in HEK cells harboring GIRK assessed as reduction in glutamate-induced thallium flux at 10 uM preincubated for 5 mins followed by glutamate addition measured after 2 mins by BTC-AM-dye based fluorescence assay. The series is classed as functional, cell-based.

The target in series [18] is Metabotropic glutamate receptor 7 (Rattus norvegicus) (UniProt P35400). Nature of the series: Negative allosteric modulation of rat mGlu7 receptor expressed in HEK cells harboring GIRK assessed as reduction in L-AP4-induced thallium flux at 10 uM preincubated for 5 mins followed by glutamate addition measured after 2 mins by BTC-AM-dye based fluorescence assay. The series is classed as functional, cell-based.

The target in series [19] is Metabotropic glutamate receptor 8 (Rattus norvegicus) (UniProt P70579). Nature of the series: Negative allosteric modulation of rat mGlu8 receptor expressed in HEK cells harboring GIRK assessed as reduction in glutamate-induced thallium flux at 10 uM preincubated for 5 mins followed by glutamate addition measured after 2 mins by BTC-AM-dye based fluorescence assay. The format is functional, cell-based.

The target of series [20] is Metabotropic glutamate receptor 1 (Rattus norvegicus) (UniProt P23385). Kind of series: Negative allosteric modulation of rat mGlu1 receptor expressed in HEK293 cells assessed as reduction in glutamate-induced calcium mobilization at 10 uM preincubated for 2.3 mins followed by glutamate addition measured after 2.6 mins by Fluo-4--AM dye based fluorescence assay. The format is functional, cell-based.

Series [21] is described as follows: Metabolic stability in human hepatic S9 fraction assessed as NADPH dependent metabolism incubated for 60 mins by LC/MS analysis. To be noted: read-out: Drug metabolism. The format is ADME, subcellular, Liver.
Series [22] can be described thus: Metabolic stability in rat hepatic S9 fraction assessed as NADPH dependent metabolism incubated for 60 mins by LC/MS analysis. The format is ADME, subcellular, Liver. To be noted: read-out: Drug metabolism.

Structures are written as SMILES. Calls of active or inactive are those of the source. No cut-off for these calls is given here.

Sequence of Metabotropic glutamate receptor 5 (Rattus norvegicus) (P31424 21-1203 limits assumed): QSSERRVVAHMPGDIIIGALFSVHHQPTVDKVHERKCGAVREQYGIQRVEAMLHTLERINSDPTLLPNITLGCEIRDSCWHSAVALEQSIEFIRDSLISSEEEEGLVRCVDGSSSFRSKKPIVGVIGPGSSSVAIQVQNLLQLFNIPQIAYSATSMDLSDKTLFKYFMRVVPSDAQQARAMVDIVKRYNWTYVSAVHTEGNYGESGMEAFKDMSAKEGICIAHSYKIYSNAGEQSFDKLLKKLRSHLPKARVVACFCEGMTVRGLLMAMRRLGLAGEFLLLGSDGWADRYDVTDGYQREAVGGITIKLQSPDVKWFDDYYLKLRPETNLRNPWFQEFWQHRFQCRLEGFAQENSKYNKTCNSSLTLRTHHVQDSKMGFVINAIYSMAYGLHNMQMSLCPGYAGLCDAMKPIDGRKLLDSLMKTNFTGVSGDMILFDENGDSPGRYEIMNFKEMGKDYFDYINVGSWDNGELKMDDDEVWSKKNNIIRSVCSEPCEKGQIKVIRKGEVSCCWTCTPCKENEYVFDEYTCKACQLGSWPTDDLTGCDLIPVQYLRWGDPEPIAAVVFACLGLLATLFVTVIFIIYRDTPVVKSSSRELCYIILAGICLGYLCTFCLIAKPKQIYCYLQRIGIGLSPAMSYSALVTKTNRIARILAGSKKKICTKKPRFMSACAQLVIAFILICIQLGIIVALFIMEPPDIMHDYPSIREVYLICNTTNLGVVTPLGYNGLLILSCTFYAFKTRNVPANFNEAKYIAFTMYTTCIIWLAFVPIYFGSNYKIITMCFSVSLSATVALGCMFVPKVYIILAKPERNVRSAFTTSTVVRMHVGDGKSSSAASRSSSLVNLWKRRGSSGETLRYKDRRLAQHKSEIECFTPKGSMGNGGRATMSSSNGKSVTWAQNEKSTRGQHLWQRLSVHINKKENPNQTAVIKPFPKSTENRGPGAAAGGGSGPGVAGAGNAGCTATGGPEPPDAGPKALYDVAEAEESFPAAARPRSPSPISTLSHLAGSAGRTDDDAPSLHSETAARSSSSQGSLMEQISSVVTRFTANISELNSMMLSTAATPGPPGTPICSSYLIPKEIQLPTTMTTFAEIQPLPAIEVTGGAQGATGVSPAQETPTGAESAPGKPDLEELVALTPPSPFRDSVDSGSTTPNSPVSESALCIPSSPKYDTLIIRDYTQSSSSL
Sequence of Metabotropic glutamate receptor 5 (P31424 whole entry): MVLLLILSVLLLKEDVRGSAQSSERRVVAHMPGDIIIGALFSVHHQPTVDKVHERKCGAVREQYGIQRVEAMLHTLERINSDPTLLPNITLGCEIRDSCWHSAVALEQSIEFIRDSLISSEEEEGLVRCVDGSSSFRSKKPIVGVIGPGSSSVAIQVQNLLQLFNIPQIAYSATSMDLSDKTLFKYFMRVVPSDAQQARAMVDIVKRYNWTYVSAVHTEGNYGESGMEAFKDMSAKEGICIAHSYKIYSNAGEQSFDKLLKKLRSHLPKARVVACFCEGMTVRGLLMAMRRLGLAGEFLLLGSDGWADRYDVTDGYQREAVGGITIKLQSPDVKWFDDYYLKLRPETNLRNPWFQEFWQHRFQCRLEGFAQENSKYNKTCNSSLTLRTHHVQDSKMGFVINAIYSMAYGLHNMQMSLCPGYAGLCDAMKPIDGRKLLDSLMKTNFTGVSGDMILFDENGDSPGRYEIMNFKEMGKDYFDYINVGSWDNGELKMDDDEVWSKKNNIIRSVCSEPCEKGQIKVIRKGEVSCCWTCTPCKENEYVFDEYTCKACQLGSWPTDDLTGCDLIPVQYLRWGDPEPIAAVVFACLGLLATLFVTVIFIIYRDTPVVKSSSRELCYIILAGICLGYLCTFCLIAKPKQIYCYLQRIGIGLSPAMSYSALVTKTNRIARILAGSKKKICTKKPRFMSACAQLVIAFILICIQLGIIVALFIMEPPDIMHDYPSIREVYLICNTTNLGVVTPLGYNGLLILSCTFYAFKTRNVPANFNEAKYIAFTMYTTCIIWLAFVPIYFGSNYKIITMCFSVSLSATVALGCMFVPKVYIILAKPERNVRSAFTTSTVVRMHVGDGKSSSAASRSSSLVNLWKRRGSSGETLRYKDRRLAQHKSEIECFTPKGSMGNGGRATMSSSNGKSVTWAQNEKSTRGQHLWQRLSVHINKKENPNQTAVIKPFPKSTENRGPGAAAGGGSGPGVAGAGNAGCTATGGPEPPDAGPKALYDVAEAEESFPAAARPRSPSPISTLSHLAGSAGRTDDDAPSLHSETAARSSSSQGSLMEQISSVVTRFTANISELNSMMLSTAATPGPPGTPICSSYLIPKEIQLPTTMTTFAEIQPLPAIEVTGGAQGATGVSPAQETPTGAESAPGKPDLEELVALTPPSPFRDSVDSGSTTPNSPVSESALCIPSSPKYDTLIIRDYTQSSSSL
Sequence of Metabotropic glutamate receptor 2 (Rattus norvegicus) (P31421 19-872 limits assumed): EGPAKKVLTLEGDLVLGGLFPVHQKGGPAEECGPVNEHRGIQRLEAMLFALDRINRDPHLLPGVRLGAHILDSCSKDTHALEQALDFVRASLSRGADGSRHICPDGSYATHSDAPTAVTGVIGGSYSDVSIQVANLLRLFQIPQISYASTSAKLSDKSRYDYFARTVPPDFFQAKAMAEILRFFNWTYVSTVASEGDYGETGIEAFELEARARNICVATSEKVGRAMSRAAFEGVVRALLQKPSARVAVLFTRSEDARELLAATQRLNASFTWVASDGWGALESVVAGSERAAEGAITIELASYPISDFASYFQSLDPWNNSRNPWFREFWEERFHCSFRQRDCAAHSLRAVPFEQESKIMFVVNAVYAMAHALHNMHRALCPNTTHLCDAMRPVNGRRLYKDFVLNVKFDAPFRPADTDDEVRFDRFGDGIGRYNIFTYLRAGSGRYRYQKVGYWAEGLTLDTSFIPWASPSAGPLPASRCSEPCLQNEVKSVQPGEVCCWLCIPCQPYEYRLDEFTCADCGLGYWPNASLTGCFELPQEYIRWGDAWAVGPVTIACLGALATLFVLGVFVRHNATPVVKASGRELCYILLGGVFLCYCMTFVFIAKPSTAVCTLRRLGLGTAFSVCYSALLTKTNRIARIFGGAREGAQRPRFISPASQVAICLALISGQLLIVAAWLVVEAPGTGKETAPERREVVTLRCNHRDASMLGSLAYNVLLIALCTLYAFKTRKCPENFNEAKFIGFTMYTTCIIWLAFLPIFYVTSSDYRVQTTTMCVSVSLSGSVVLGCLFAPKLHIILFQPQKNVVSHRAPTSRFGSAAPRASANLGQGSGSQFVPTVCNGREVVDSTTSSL
Sequence of Metabotropic glutamate receptor 3 (Rattus norvegicus) (P31422 23-879 limits assumed): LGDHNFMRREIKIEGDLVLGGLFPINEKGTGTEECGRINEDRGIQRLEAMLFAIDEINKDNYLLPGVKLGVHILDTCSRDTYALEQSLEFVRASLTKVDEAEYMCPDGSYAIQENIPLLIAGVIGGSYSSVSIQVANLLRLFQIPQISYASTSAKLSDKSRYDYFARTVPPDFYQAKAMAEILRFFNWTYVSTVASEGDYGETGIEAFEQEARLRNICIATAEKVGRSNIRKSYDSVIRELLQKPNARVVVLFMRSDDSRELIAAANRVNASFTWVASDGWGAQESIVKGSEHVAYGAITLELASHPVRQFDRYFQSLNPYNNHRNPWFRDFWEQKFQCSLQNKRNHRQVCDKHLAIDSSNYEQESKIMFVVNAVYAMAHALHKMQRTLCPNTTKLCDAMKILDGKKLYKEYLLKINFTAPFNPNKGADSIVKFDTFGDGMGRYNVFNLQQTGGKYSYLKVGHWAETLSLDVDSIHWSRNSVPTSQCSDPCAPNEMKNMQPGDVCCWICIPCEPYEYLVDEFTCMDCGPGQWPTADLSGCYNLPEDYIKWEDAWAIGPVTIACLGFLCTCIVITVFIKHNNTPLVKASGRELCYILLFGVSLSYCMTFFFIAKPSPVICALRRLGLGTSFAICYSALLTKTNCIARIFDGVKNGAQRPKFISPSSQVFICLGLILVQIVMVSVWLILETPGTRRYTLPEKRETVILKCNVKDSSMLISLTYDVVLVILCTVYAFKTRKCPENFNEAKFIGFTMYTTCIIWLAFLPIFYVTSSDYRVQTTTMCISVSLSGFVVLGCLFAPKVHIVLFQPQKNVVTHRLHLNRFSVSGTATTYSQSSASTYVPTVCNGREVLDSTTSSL
Sequence of Metabotropic glutamate receptor 4 (Rattus norvegicus) (P31423 whole entry): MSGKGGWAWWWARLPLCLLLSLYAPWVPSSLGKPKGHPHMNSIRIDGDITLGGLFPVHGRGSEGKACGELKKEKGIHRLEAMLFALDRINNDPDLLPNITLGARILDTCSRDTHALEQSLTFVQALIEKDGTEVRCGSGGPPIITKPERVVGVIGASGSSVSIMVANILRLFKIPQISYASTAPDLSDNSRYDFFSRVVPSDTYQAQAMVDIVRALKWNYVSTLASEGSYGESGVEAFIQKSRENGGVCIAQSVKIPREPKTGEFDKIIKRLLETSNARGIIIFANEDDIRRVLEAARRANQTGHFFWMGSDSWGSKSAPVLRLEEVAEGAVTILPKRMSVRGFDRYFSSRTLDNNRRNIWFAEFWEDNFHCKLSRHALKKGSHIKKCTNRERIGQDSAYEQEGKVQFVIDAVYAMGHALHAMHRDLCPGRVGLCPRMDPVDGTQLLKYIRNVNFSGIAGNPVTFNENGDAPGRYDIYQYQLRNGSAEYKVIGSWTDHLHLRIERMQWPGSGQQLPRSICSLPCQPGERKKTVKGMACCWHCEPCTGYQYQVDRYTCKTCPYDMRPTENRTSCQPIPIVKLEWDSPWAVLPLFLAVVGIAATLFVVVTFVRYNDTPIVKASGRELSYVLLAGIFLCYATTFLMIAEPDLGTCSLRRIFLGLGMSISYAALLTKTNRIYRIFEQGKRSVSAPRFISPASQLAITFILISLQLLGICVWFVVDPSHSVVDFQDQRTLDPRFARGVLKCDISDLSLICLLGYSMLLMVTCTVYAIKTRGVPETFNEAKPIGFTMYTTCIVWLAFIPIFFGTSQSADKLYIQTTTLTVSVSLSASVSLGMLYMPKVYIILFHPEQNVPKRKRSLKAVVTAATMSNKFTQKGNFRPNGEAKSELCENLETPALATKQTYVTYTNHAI

For orientation: IC50 means the concentration at which inhibition is half-maximal. Consider `N#Cc1ccc(NC(=O)c2cc(C(F)(F)c3cncnc3)cc3cccnc23)nc1`, for which the IC50 in [1] was more than 30000 nM.
With `COC(c1cncnc1)c1cc(C(=O)Nc2nc(C)cs2)c2ncccc2c1` (centres undefined), the IC50 in series [1] came out at 1750 nM. Besides, the %max in [2] came to 1.8%.
Regarding `O=C(c1cncnc1)c1cc(C(=O)Nc2ccc(F)cn2)c2ncccc2c1`, the IC50 in series [1] came to 842 nM. In addition, the %max in series [2] was 2.7%.
Taken in the same sequence, the figures for `O=C(Nc1ccc(F)cn1)c1cc(C(F)(F)c2cncnc2)cc2cccnc12` were 392 nM and 4.5%.
As to `N#Cc1ccnc(NC(=O)c2cc(C(F)(F)c3cncnc3)cc3cccnc23)c1`, the IC50 in series [1] is more than 30000 nM.
Consider `COc1cccc(NC(=O)c2cc(C(F)(F)c3cncnc3)cc3cccnc23)n1`, for which, in series [1], the IC50 stood at 1610 nM. Moreover, the %max in series [2] was determined as 7.1%.
As a reminder, the fraction unbound is the share of the substance not bound to proteins or other matrix. Lower therefore signals extensive binding. On to `O=C(Nc1ccc(F)cn1)c1cc(Oc2cncc(F)c2)cn2ncnc12`, for which the fraction unbound at 4 h, 5 µM came to 0.066 in the series “in vitro [3]” and 0.071 in the series “in vitro [4]”.
With `Cc1cccc(NC(=O)c2cc(C(F)(F)c3cncnc3)cc3cccnc23)n1`, the concentration for half-maximal inhibition (IC50) in [1] is 1100 nM. Moreover, the %max in series [2] came out at 2.7%.
Turning to `O=C(Nc1ccc(F)cn1)c1cc(Oc2cncc(F)c2)cc2cccnc12`, the IC50 in series [1] was determined as 8 nM.
The half-life is the time in which the quantity being followed falls by half. Lower therefore signals rapid decline. A word on the MRT: it is the average time that molecules of a dose stay in the body. The term Vdss denotes the apparent volume that relates the amount in the body to the concentration in plasma or blood. As to `Cc1csc(NC(=O)c2cc(C(=O)c3cncnc3)cc3cccnc23)n1`, the IC50 in series [1] came out at 172 nM. In series [2], the %max is 1.3%. The Drug metabolism result in [5] was “Metabolite_Detected”. This compound also showed a half-life in series [6] of 30 min. In addition, the MRT in series [7] is 19 min; with Rattus norvegicus [10] it was 107 min. For the same compound, the Vd in series [8] is 50 L/kg. In addition, in the series with Rattus norvegicus [9], the t1/2 is 171 min. In addition, in the series on Rattus norvegicus [11], the Vdss was determined as 10 L/kg.
`Cc1cccc(NC(=O)c2cc(C(=O)c3cncnc3)cc3cccnc23)n1`: the IC50 in [1] came to 417 nM. The %max in [2] was found to be 1.5%.
Taken in the same sequence, the figures for `Cc1csc(NC(=O)c2cc(C(C)c3cncnc3)cc3cccnc23)n1` (centres undefined) were 589 nM and 1.4%.
The like results for `Cc1ccc(NC(=O)c2cc(C(F)(F)c3cncnc3)cc3cccnc23)nc1` were, in that order, 676 nM and 3%.
The like results for `Cc1ccnc(NC(=O)c2cc(C(F)(F)c3cncnc3)cc3cccnc23)c1` were, in that order, more than 10000 nM and 44%.
`O=C(Nc1nc(C2CC2)cs1)c1cc(C(F)(F)c2cncnc2)cc2cccnc12`: the IC50 in series [1] stood at 558 nM. Further, the %max in series [2] turned out to be 3%.
As to `Cc1csc(NC(=O)c2cc(C(O)c3cncnc3)cc3cccnc23)n1` (centres undefined), the IC50 in series [1] is more than 10000 nM. In series [12], the Drug uptake entry is given as “Active”.
Regarding `COc1ccnc(NC(=O)c2cc(C(F)(F)c3cncnc3)cc3cccnc23)c1`, the IC50 in [1] is more than 30000 nM.
`Cc1csc(NC(=O)c2cc(C(F)(F)c3cncnc3)cc3cccnc23)n1`: the inhibition entry in series [13] was “Active”. Moreover, the inhibition result in series [14], in series [15], in series [16], in series [17], in [18] and in [19] was “inactive” throughout. For the same compound, the inhibition result in series [20] is “inactive”.
Take `CCc1cccc(NC(=O)c2cc(C(F)(F)c3cncnc3)cc3cccnc23)n1`: in [1], the IC50 came to 3600 nM. The %max in [2] is 7.8%.
As to `O=C(c1cncnc1)c1cc(C(=O)Nc2cccc(F)n2)c2ncccc2c1`, the IC50 in series [1] is more than 10000 nM. Further, the %max in series [2] was 12.5%.
Taken in the same sequence, the figures for `O=C(Nc1ccc(F)cn1)c1cc(C(F)c2cncnc2)cc2cccnc12` (centres undefined) were 217 nM and 1.5%.
As to `COC(c1cncnc1)c1cc(C(=O)Nc2ccc(F)cn2)c2ncccc2c1` (centres undefined), the IC50 in series [1] was 3480 nM. The %max in [2] amounted to 2.9%.
For `CC(c1cncnc1)c1cc(C(=O)Nc2ccc(F)cn2)c2ncccc2c1` (centres undefined), the IC50 in [1] was 1520 nM. Further, in [2], the %max is 1.5%.
As to `Cc1csc(NC(=O)c2cc(C(F)c3cncnc3)cc3cccnc23)n1` (centres undefined), the IC50 in [1] is 378 nM. Besides, the %max in series [2] turned out to be 1.7%. In addition, the metabolised at 1 h in series [21] is 27%; in [22], 55%.
